In the EternaBench riboswitch data:

Tested on: MS2 coat protein
Assay: apparent Kd, MS2 coat protein; higher = weaker binding; RNA-MaP array; FMN 200 µM where present
Summary of the method: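 Two titrations, one without ligand and one with constant ligand, were run with SNAP-549-labelled MS2 coat protein from 0.7 or 1.5 nM, doubling to 3 µM. The targets were designs transcribed by stalled E. coli RNA polymerase on Illumina sequencing-chip clusters, in 100 mM Tris-HCl pH 7.5, 80 mM KCl, 4 mM MgCl2, BSA, DTT, yeast tRNA and Tween-20. The apparent Kd is the median of filtered per-cluster binding-curve fits, with green signal normalised to red-channel RNA signal and control-cluster median Fmax.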

[1] = designed as: ON switch for flavin mononucleotide, no ligand
[2] = ligand present: flavin mononucleotide, designed as: ON switch for flavin mononucleotide
[3] = designed as: OFF switch for flavin mononucleotide, no ligand
[4] = ligand present: flavin mononucleotide, designed as: OFF switch for flavin mononucleotide

Sequence	apparent Kd [1] [nM]	apparent Kd [2] [nM]	apparent Kd [3] [nM]	apparent Kd [4] [nM]
CUGAGCAGUCAAGGAUAUCACGUCGAAUAGACGUGAGAAGGUGACCAAUACAUGAGGAUCACCCAUGUAAUACAUGAAGCUCAG	38.1	17.4	–	–
AGAGCCUCGUGAGGAUAUACAUGAGGAUCACCCAUGUAAAUGAAAGAUACGUCGAAACGACGAAUGUAGAAGGCACGAGGCUCA	–	–	17.8	65.9
AAUUGGAUGCAGAAGGCAUGGACGACUCGUCACAUUAACAUGAGGAUCACCCAUGUCAAAAGACAUGAGGAUAUGCAUCCUAAA	233	13.6	–	–
ACGACAAAAGUCGAACGAUGUAGCAGAAGGACAUGAGGAUCACCCAUGUAAAAUGUAACAGCCAUGUAGGAUAUGCUACAUCGA	–	–	31.4	288
UUGUGGGAGACAGGAUAUGUACGGAAGGUCCACGUACAUGAGGAUCACCCAUGUCCAGGCUUCAGACAGAAGGGUCACCAGGUG	595	45.4	–	–
UGUGGGAGUCAGAAGGAGUAUUCUACAUGAGGAUCACCCAUGUCUGGUACUAGGAUAUGGGUCUGGACGGACUAAGGUCCCGUA	753	196	–	–
UUAUGUGUUGUAGGAUAUCAUUAGAUUUGUAAUUUAAUUGUAAUUUACAUAUGAGAAGGACAUUUACAUGAGGAUCACCCAUGU	–	–	12.5	9.6
GGAUAGGACAGAGGAUAUACGUGCUUGAGAUACUAGCAAAAUUUCCUCACAUGAGGAUCACCCAUGUAGAAGGCUGUCCUAUCG	–	–	20.2	436
AAUAAACUCACAGGAUAUAGCAUCGUCGUUGCGAACUUAGCGACGACGAUGCUAGAAGGGUGUAUACAUGAGGAUCACCCAUGU	23	11.2	–	–
CUCGGACAUGAGGAUCACCCAUGUGAGGAUAUGGUGCUAUCGUCAUUAGACGAUUGCGUUAGAAGGCACAUUUU	–	–	31.4	80.1
CUCAAGUGAGGAUAUAUACUUCCAUCAUUUGAGAUAGAAGUAUAGAAGGCACAUGAGGAUCACCCAUGUAUAAC	–	–	136	39.7
UGAUAGGACAGAGGAUAUACGGAUAGGAUCUACUAUCAAACAGGUCCUACAUGAGGAUCACCCAUGUAGAAGGCUGUCCUAUCU	–	–	22.9	111
GGAGCCGGCACCGAGGAUAUUCAUAUUAAAACAUGAGGAUCACCCAUGUAGAGCGAAAGCUCUUGGGAGAAGGCGGAUCGGCUCG	730	46.5	–	–
UUUAAGUCAGGAUAUCGUUAAUUUAAUUAUUUAUUUUAAUUCGAGAAGGGACAUGAGGAUCACCCAUGUAAUUU	–	–	36.1	55.9
GGAUAGGACAGAGGAUAUAGGUGCUAGAGAUACUAGCAAAAUUUCCUCACAUGAGGAUCACCCAUGUAGAAGGCUGUCCUAUCG	–	–	11.5	25.4
UGAUAACAUGUAGGAUAUGCAGCAUUGACCACUGCAGAAGGACAUGAGGAUCACCCAUGUACCGAUACUAUGGGAUCACGCAAU	–	–	24.3	87.4
GCUGCAUAGGCAGGAUAUGCAAUAAUUCGGAUAAAAUAUAACGAAUUAACAUGAGGAUCACCCAUGUAGAAGGGCCUGUGCAGU	–	–	5.95	5.72
AAUUAACUCACAGGAUAUAGCAGAGGUCGCGCGAACUUACAGGCGACGAGGCUAGAAGGGUGACCACAUGAGGAUCACCCAUGU	770	72.4	–	–
GUGGUGGGUUGAGGAUAUUGGUUGUUGUUGUCCCACAUGAGGAUCACCCAUGUGGGUUGUGGUUUUGAGAAGGUUGGUUGCCGG	18.8	16.6	–	–
UUUAUGUCAGGAUAUGAGUAGUAGAACAAUAGUACUACUACUCAGAAGGGACAUGAGGAUCACCCAUGUUCCUC	–	–	18.2	98.8
CAGUAUUGAGGAUAUACAUGAGGAUCACCCAUGUGUUCCAGCUAGGAAACUAGCAAAAGUAGAAGGCAGUACUG	–	–	21.6	186

Sequence	apparent Kd [1] [nM]	apparent Kd [2] [nM]	apparent Kd [3] [nM]	apparent Kd [4] [nM]
UUAUAUAGUGUGAGGAUAUGCUGGUCCUUGGAUCAGCAGAAGGCACAUGAGGAUCACCCAUGUAGUUAAUUAUA	–	–	32	122
UUGCCUCAGAACAUGAGGAUCACCCAUGUGCUGCGGGCAACGUAGGAUAUGACGGUAUGAUACCGUCAGAAGGAUGAUGGUACC	5.62	5.25	–	–
AGUCGGCGAGGAUAUACAUGAGGAUCACCCAUGUGAUAGAGUGCACGCGUACGUGUAUGUAGAAGGCGCUGACA	–	–	82	748
GUAGUAUUAAGUUCAUAAUAUAGGAUAGAAGGUGAAAAUUUGACAUGAGGAUCACCCAUGUAAUUCAAGGAUAUGUAGUAACUC	97.7	80.1	–	–
GGCAUGCAAAUAAAACAUGAGGAUCACCCAUGUGAGUCUCAUGAGGAUAUGCAGGUCAAAGACUUGCAGAAGGCAUGGCGUGCC	1950	132	–	–
GCAUGCAAGUAGAAGGACGGAUAUUUUGAAAACGUAGGAUAUACAGAAUCAUAUCCACAAGGUUACAUGAGGAUCACCCAUGUA	–	–	8.19	8.08
UACACGGUAGGAUAUACGUAGAUGCAGGUUCGUGUGGUGCUACAUGAGGAUCACCCAUGUAGAAGGACCAACGU	–	–	15.7	15.2
UAUAUGUCAGGAUAUCGAUUGGUACGGAAUUCGGUACUGGUUGAGAAGGGACAUGAGGAUCACCCAUGUUUUUC	–	–	38.5	228
CGCCAGUGAGGAUAUCCAUCUGGAUCAGACUAGAUCCUGAUGGAGAAGGCACAUGAGGAUCACCCAUGUCGGCG	–	–	18.5	19.5
GCGAUUUUUAGAUUUUAAUAAUUUACAGAAGGUGAUAUACUUACAUGAGGAUCACCCAUGUUAUUCAAGGAUAUGUAGAUACUC	308	31	–	–
CCUGUCGCAUGAGGAUAUGGUCAGCUUUGCUGACCAGAAGGCAUGUCAAUAGACAUGAGGAUCACCCAUGUAGUUAAGACAGGA	615	46.7	–	–
AUGAAGAGGCAAGGAUAUCGAGUGCUGGGCCUAUACAUGAGGAUCACCCAUGUCCUGGCAGGACGUGAGAAGGUGUAUCUAAUA	217	343	–	–
AGCCGGGCCCAGAAGGUGCCAGCGAGAGCUGCACAUGAGGAUCACCCAUGUUGUCGGUGACGACGCAAGGAUAUGGGCCCGGCU	22.7	7.17	–	–
CAUUAAUUCAUUAUAGUUAUUAUACAGGAUAUGUUACAUGAGGAUCACCCAUGUAUUCUUGGUAAACAGAAGGGUAUUUCUAGU	–	–	7.48	8.5
GUGGUGCAUAUACGUGGAUGUACAUGAGGAUCACCCAUGUAAGAGGAUAUGCGGAUACUAGCUCAGCAGAAGGCUUACAAAUGA	–	–	30.3	240
AUUUUAAAGGGAGGAUAUACAUGAGGAUCACCCAUGUAAACGUGAGGAUCACCCAUGUAAACAAUGUAGAAGGCCUAAAUCUAU	–	–	86.1	73.6
CAAUUUAUAACAGGAUAUAUAAUACAAUAGUUAAUAGAAGGGUUUAAUACAUGAGGAUCACCCAUGUCAUGUGUCAUAAUUACC	–	–	34.8	30.5
UGGUACAUGGGAGGAUAUGGGACAUGAGGAUCACCCAUGUGAAAAUUAAAUAUGCCGAGAGGCAACUAGAAGGCCCAUGUACCU	29.9	14.9	–	–
CCAAGUUCGUAGGAUAUAGAUGCCUUAGGGCAAUUAGAAGGAUGGACAUGAGGAUCACCCAUGUCGGAUUCUGU	–	–	–	18
AAUUUUGCAGGAUAUGCGCAGCGUUUAGCCACACUAUGGAAACAUGAGGAUCACCCAUGUAGAAGGGCAGAGAU	–	–	26.4	20.8
AUAGGACGAAACAUGAGGAUCACCCAUGUGUUAUAAUUAAUAUAGGAUAUGUUUAUACUUUUUGGGCAGAAGGAUGAUAAUGCU	16.6	14.7	–	–
